Source: ChEMBL document CHEMBL4152379, “Discovery of Pyrrolidine Sulfonamides as Selective and Orally Bioavailable Antagonists of Transient Receptor Potential Vanilloid-4 (TRPV4)” (J Med Chem, 2018)
Converted amounts (≈) assume the structure as drawn. Values belong to the molecule of their own block, whether it stands above or below them.

What was measured:
[1] = biological target: Transient receptor potential cation channel subfamily V member 4 (Homo sapiens, UniProt Q9HBA0); assay: Antagonist activity at human TRPV4 expressed in BHK/AC9 or HEK MSR2 cells assessed as inhibition of GSK634775-induced Ca2+ flux pre-incubated for 10 mins before agonist addition by FLIPR assay
Rattus norvegicus [2] = assay: In vivo antagonist activity at TRPV4 in iv dosed Sprague-Dawley rat assessed as inhibition of GSK1016790A-induced increase in lung wet weight by measuring lung weight/body weight ratio in at 0.03 to 0.23 mg/kg, iv dosed via bolus dose followed by iv infusion at 0.6 to 5.1 ug/kg/min for 60 mins; type: functional, organism-based
In short: (§1)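 Sprague-Dawley rats given an i.v. bolus loading dose, then a 60 min continuous i.v. infusion to reach steady-state plasma exposure. Challenged with GSK1016790A at 10 μg/kg/min by 10 min i.v. infusion. Mean arterial pressure and lung wet weight/body weight ratio recorded. Mean ± SEM; comparisons by ANOVA with Dunnett's or Bonferroni post hoc tests.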

[3] = Clearance in iv dosed Sprague-Dawley rat; type: ADME, organism-based; conditions: in vivo
In short: (§2)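 Male Sprague-Dawley rats with femoral vein, femoral artery and gastric catheters; noncrossover design, 2 rats per route; cassette dosing of up to five compounds. i.v. target 1 mg/kg in 5% DMSO/20% Cavitron (pH 4), infused over 30 min. Oral gastric bolus target 2 mg/kg in 5% DMSO/6% Cavitron (pH 4). Plasma sampled to 24 h and measured by HPLC−MS/MS. Noncompartmental analysis; F from dose-normalized AUC(0−∞) relative to mean i.v. AUC.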

[4] = Fraction unbound in Sprague-Dawley rat plasma; type: ADME, cell-free
Rattus norvegicus [5] = assay: In vivo antagonist activity at TRPV4 in iv dosed Sprague-Dawley rat assessed as inhibition of GSK1016790A-induced increase in lung wet weight by measuring lung weight/body weight ratio in at 0.23 mg/kg, iv dosed via bolus dose followed by iv infusion at 5.1 ug/kg/min for 60 mins; type: functional
In short: as §1

Rattus norvegicus [6] = assay: In vivo antagonist activity at TRPV4 in iv dosed Sprague-Dawley rat assessed as inhibition of GSK1016790A-induced reduction in mean arterial pressure at 0.23 mg/kg, iv dosed via bolus dose followed by iv infusion at 5.1 ug/kg/min for 60 mins; type: functional
In short: as §1

Rattus norvegicus [7] = species: Rattus norvegicus; assay: Unbound clearance in Sprague-Dawley rat; type: ADME, organism-based; conditions: in vivo
[8] = MRT in iv dosed Sprague-Dawley rat; type: ADME, organism-based; conditions: in vivo
In short: as §2

[9] = Steady state plasma concentration in Sprague-Dawley rat at 0.23 mg/kg, iv dosed via bolus dose followed by iv infusion at 5.1 ug/kg/min for 60 mins; type: ADME, organism-based; conditions: in vivo, 1 h
[10] = Aqueous solubility of the compound; type: physicochemical; conditions: buffer
[11] = Oral bioavailability in Sprague-Dawley rat; type: ADME, organism-based; conditions: in vivo
In short: as §2

[12] = Lipophilicity, log D of the compound by chromatography; type: physicochemical
Rattus norvegicus [13] = assay: In vivo antagonist activity at TRPV4 in iv dosed Sprague-Dawley rat assessed as inhibition of GSK1016790A-induced reduction in mean arterial pressure at 0.03 to 0.23 mg/kg, iv dosed via bolus dose followed by iv infusion at 0.6 to 5.1 ug/kg/min for 60 mins; type: functional, organism-based
In short: as §1

[14] = Steady state plasma concentration in Sprague-Dawley rat at 0.03 mg/kg, iv dosed via bolus dose followed by iv infusion at 0.6 ug/kg/min for 60 mins; type: ADME, organism-based; conditions: in vivo, 1 h
[15] = Steady state plasma concentration in Sprague-Dawley rat at 0.08 mg/kg, iv dosed via bolus dose followed by iv infusion at 1.7 ug/kg/min for 60 mins; type: ADME, organism-based; conditions: in vivo, 1 h

Chain of Transient receptor potential cation channel subfamily V member 4 (Q9HBA0 whole entry, the tested form may be a part): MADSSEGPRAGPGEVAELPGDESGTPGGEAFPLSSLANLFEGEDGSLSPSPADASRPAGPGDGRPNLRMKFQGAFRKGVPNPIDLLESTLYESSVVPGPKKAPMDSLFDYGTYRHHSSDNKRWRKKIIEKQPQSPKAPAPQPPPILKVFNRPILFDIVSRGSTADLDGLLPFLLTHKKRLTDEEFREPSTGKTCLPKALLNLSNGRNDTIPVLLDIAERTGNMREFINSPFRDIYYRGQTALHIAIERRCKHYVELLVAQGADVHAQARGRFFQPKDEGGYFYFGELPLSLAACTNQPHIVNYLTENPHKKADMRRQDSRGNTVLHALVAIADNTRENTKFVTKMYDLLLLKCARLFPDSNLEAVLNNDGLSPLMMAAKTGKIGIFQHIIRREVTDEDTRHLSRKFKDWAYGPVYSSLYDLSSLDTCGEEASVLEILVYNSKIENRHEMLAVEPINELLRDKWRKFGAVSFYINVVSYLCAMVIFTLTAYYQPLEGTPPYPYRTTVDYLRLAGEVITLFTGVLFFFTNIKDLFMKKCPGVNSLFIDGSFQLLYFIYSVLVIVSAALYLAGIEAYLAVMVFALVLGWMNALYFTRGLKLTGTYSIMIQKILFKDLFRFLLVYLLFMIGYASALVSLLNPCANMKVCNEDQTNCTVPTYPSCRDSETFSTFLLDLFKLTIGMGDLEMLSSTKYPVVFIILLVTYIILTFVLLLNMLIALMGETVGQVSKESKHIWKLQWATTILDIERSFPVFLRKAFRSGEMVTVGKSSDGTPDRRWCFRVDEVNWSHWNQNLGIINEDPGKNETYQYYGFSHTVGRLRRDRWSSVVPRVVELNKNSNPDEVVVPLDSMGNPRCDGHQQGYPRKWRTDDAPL

Structure (SMILES): N#Cc1ccc(OCC2CCN(S(=O)(=O)c3ccc(Cl)cc3Cl)CC2)cc1F
IC50 [1]: 6.3 µM

Structure (SMILES): N#Cc1ccc(O[C@H]2CN(S(=O)(=O)c3ccc(Cl)cc3Cl)C[C@]2(O)CO)cc1F (racemic)
IC50 [1]: 0.1 µM

Structure (SMILES): N#Cc1ccc(OC[C@@H]2CN(S(=O)(=O)c3ccc(Cl)cc3Cl)C[C@H]2O)cc1F (racemic)
IC50 [1]: 1 µM

Structure (SMILES): N#Cc1ccc(O[C@H]2CN(S(=O)(=O)c3ccc(Cl)cc3Cl)C[C@@H]2O)cc1F (racemic)
IC50 [1]: 0.04 µM

Structure (SMILES): N#Cc1ccc(OCC2(O)CCN(S(=O)(=O)c3ccc(Cl)cc3Cl)C2)cc1F (racemic)
IC50 [1]: 0.15 µM

Structure (SMILES): N#Cc1ccc(OC2CCN(S(=O)(=O)c3ccc(Cl)cc3Cl)C2)cc1F (racemic)
IC50 [1]: 0.32 µM

Structure (SMILES): N#Cc1ccc(OC[C@H]2CN(S(=O)(=O)c3ccc(Cl)cc3Cl)C[C@H]2O)cc1F (racemic)
IC50 [1]: 1.5 µM

Structure (SMILES): N#Cc1ccc(OC[C@@]2(O)CN(S(=O)(=O)c3ccc(Cl)cc3Cl)C[C@@H]2O)cc1F (racemic)
IC50 [1]: 0.15 µM

Now from value to molecule, other results behind:

IC50 [1]: 0.05 µM
Structure (SMILES): N#Cc1ccc(O[C@H]2CN(S(=O)(=O)c3ccc(Cl)cc3Cl)C[C@H]2CO)cc1F (racemic)

clearance [3]: 82 mL/min/kg
fraction unbound [4]: 0.049
IC50 [1]: 0.001 µM
CL free (Rattus norvegicus [7]): 1400 mL/min/kg
MRT [8]: 0.8 h
Cpss [9]: 90 nM
solubility [10]: 90 µM (≈ 43.7 µg/mL)
bioavailability [11]: 72%
chromatographic logD [12]: 4.6
Cpss [14]: 30 nM
Cpss [15]: 40 nM
Structure (SMILES): N#Cc1ccc(O[C@H]2CN(S(=O)(=O)c3ccc(C(F)(F)F)cc3C#N)C[C@@]2(O)CO)cc1F
inhibition (Rattus norvegicus [2]): Dose-dependent effect
inhibition (INH) (Rattus norvegicus [5]): 100%
inhibition (INH) (Rattus norvegicus [6]): 100%
inhibition (Rattus norvegicus [13]): Dose-dependent effect

IC50 [1]: 0.05 µM
Structure (SMILES): N#Cc1ccc(OCC2(O)CN(S(=O)(=O)c3ccc(Cl)cc3Cl)C2)cc1F

IC50 [1]: 0.004 µM
Structure (SMILES): N#Cc1ccc(O[C@H]2CN(S(=O)(=O)c3ccc(Cl)cc3Cl)C[C@@]2(O)CO)cc1F (racemic)

IC50 [1]: 0.1 µM
Structure (SMILES): N#Cc1ccc(O[C@H]2CN(S(=O)(=O)c3ccc(Cl)cc3Cl)C[C@H]2O)cc1F (racemic)

clearance [3]: 19 mL/min/kg
fraction unbound [4]: 0.013
IC50 [1]: 0.13 µM
CL free (Rattus norvegicus [7]): 1461 mL/min/kg
MRT [8]: 1.5 h
solubility [10]: 7.5 µM (≈ 3.44 µg/mL)
bioavailability [11]: 56%
chromatographic logD [12]: 6.3
Structure (SMILES): N#Cc1ccc(OCC2(O)CCN(S(=O)(=O)c3ccc(Cl)cc3Cl)CC2)cc1F

IC50 [1]: 0.2 µM
Structure (SMILES): N#Cc1ccc(O[C@H]2CN(S(=O)(=O)c3ccc(Cl)cc3Cl)C[C@@H]2CO)cc1F (racemic)
